# CAL PDZ FP-1: CAL PDZ peptide-binding inhibitors, primary screen, biochemical, fluorescence polarization, Cer-tagged CAL PDZ, HTS | Golgi-associated PDZ and coiled-coil motif-containing protein (Homo sapiens), Q9HD26 | purified CAL PDZ, TMR-peptide fluorescence polarization, 1 h | inhibition, % at 20 µM | actives 0.02% (n = 330,000) | AID 504414, 2011;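 active means highest replicate inhibition of at least 40%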
#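 Material – purified CerCALP PDZ construct · Detection – FP readout, S and P plane fluorescence · Measure – percent inhibition from loss of millipolarization · Controls – unlabelled peptide for full inhibition, DMSO wells as neutral · Probe or stimulus – TMR-labelled reporter peptide T*-PRC34 bound in PDZ groove · Times – 1 h at RT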
# CAL PDZ FP-2: untagged CAL PDZ binding inhibitors, primary screen, biochemical, fluorescence polarization, HTS | actives 0.92% (n = 300,000) | purified CAL PDZ, TMR-peptide fluorescence polarization, 1 h | inhibition, % at 24.9 µM | AID 602252, 2012 | Golgi-associated PDZ and coiled-coil motif-containing protein (Homo sapiens), Q9HD26;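 active means mean inhibition of at least 30% with at least half of replicates also reaching 30%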
# Keap1 Nrf2 FP: Keap1-Nrf2 protein-protein interaction inhibitors, primary screen, biochemical, fluorescence polarization, single point; inhibition, % at 9.4 µM; actives 0.15% (n = 340,000); Keap1 Kelch-Nrf2 peptide fluorescence polarization, 1536-well; AID 504523, 2011; in the data active means inhibition above about 12%;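 further: human Keap1 Kelch domain with fluorescein labeled Nrf2 9mer peptide probe; higher means more block of Keap1 binding to Nrf2 peptide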
# APOBEC3A inh: APOBEC3A ssDNA deaminase inhibitors, primary screen, selectivity assay for APOBEC3G inhibitor project, biochemical, FAM/TAMRA oligo cleavage fluorescence; DNA dC->dU-editing enzyme APOBEC-3A (Homo sapiens), P31941; actives 0.41% (n = 330,000); recombinant A3A, FAM/TAMRA ssDNA deamination fluorescence; inhibition, % at 20 µM;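 active means at least 40% inhibition at 20 µM here, with at most 30% in a related deaminase screen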
# Target sequence (P31941 whole entry, looked up): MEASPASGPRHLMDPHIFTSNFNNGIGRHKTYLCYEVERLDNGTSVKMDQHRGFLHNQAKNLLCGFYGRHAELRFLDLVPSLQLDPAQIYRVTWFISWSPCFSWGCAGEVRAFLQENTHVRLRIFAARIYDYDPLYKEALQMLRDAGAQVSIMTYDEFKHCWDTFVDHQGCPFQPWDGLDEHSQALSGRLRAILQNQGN
# A3G deaminase: APOBEC3G DNA deaminase inhibitors, primary screen, biochemical, fluorescence, single-stranded DNA substrate, uHTS | recombinant A3G, ssDNA deamination FAM/TAMRA fluorescence | inhibition, % at 20 µM | actives 0.28% (n = 330,000);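 active means inhibition of at least 40% at 20 µM, with no more than 30% in the related APOBEC3A deaminase screen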
# Target sequence (Q9HC16 whole entry, looked up): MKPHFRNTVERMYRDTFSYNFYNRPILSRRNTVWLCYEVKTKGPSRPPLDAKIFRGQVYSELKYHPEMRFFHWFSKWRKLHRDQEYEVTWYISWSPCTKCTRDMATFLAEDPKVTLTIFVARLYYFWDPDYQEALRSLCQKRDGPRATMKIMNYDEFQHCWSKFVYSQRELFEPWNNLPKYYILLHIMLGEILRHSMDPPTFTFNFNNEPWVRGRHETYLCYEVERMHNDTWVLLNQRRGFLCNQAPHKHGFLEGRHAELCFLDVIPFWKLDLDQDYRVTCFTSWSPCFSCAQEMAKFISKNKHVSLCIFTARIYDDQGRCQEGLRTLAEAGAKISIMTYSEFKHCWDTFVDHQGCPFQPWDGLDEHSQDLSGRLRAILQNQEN
# LANA DNA inh: inhibitors of KSHV C-LANA binding to DNA, primary screen, biochemical, fluorescence polarization, FAM-LBS DNA, MBP-C-LANA, single point | inhibition, % at 9 µM | actives 0.078% (n = 340,000);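 active means highest replicate inhibition at or above 60% at 9 µM, even if other replicates fall short; inactive means all replicates below 60% inhibition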
# A3A conf: APOBEC3A deaminase inhibitors, retest, confirmation, selectivity assay for APOBEC3G inhibitor project, biochemical, single concentration, fluorescence readout; shares compounds with APOBEC3A inh; recombinant A3A, ssDNA deaminase UDG fluorescence assay; inhibition, % at 20 µM; actives 63% (n = 1,400); AID 493151, 2011;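 active means inhibition reaching a set limit, 80% of the first screen's cutoff, at 20 µM in any replicate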
# UDG ctr A3A: E. coli UDG inhibitors, confirmation, counter-screen for APOBEC3A inhibitor project, biochemical, single concentration, fluorescence, FAM/TAMRA oligo. UDG counterscreen, FAM/TAMRA uracil oligo fluorescence. 1,000 tested, under 10 active. inhibition, % at 20 µM. shares compounds with APOBEC3A inh; call rule not given here
# Hits are given with their value; 0 = inactive; - = no result given. Shown are actives, neighbours in structure and some others; about 1.7% of the full set was active somewhere.
SMILES,CAL PDZ FP-1,CAL PDZ FP-2,Keap1 Nrf2 FP,APOBEC3A inh,A3G deaminase,LANA DNA inh,A3A conf,UDG ctr A3A
CCN1CCN(c2ccc(NC(=O)c3ccc(Cl)c(S(=O)(=O)N4CCCC4)c3)cc2)CC1,0,0,0,40,0,0,0,-
O=C1ON=C(c2ccc(Cl)c([N+](=O)[O-])c2)/C1=C/c1cccc([N+](=O)[O-])c1O,0,0,0,82,0,0,88,0
Cc1cc(C)n(CCCNCC(O)c2ccccc2)n1 (centres undefined),0,0,0,0,0,0,-,-
O=C1OC(c2ccc3c(c2)OCO3)=N/C1=C\c1ccc(C(=O)O)cc1,0,-,0,40,0,0,32,0
COc1cc(C(=O)Nc2cccc(C(C)=O)c2)cc(OC)c1OC,0,-,0,0,0,0,-,-
CCOC(=O)c1ccc(NC(=O)CSc2ccc(-c3ccncc3)nn2)cc1,0,0,0,0,0,0,-,-
CC(=O)c1ccc2c(c1)C1C=CCC1C(c1ccc(S(=O)(=O)N3CCOCC3)cc1)N2 (centres undefined),0,0,0,-,-,0,-,-
COc1cccc(CNC(=O)c2cccc(S(=O)(=O)N3CCN(C)CC3)c2)c1,0,0,0,68,0,0,50,0
O=C(NCCc1ccccc1)c1ccc2c(c1)OCCCO2,0,0,0,42,0,0,51,0
CC(C)(C)c1ccccc1NC(=S)NC1CCCCC1,0,0,0,0,0,0,-,-
COc1ccccc1N1CCN(C(=O)c2cccc(S(=O)(=O)N3CCCCCC3)c2)CC1,0,0,0,0,0,0,-,-
COC(=O)c1cc(NC(=O)Cc2cccs2)cc(C(=O)OC)c1,0,0,0,64,0,0,48,-
CCN(CC)S(=O)(=O)c1ccc(OC)c(NC(=O)c2cc(=O)[nH]c3ccccc23)c1,0,0,0,0,0,0,-,-
CC(=NNC(=O)CCC(=O)Nc1ccccc1Cl)c1ccco1,0,0,0,0,0,0,-,-
Cc1cc(C)cc(-n2c(SCC(=O)Nc3cccc(S(=O)(=O)NC4=NCCCCC4)c3)nc3ccccc3c2=O)c1,0,0,0,0,0,0,-,-
CSc1nc2ccc(NS(=O)(=O)c3ccc(Br)s3)cc2s1,0,0,0,0,0,0,-,-
C=CC#CC1(O)CC(C)[N+](C)(C)CC1C (centres undefined),0,0,0,55.8,0,0,70.7,0
O=C(c1ccc(=O)oc1)N1CCCc2ccccc21,0,0,0,71,0,79,60,-
N#C/C(=C\c1cn(-c2ccccc2)nc1-c1cccnc1)c1nnc2n1CCCCC2,0,0,0,43,0,0,0,0
COc1cc(C(=O)NC(=S)Nc2ccc(Cl)cn2)cc(OC)c1OC,0,0,0,0,0,0,-,-
O=C(OCc1cc(=O)n2c(n1)sc1ccccc12)c1ccc(O)cc1O,0,0,0,61.5,0,0,22.8,0
C[n+]1ccccc1Nc1cc([N+](=O)[O-])ccc1N,0,-,0,63,0,0,70,0
Cn1c(N)c(C(=O)COC(=O)COc2ccc(C#N)cc2)c(=O)n(C)c1=O,0,0,0,91.5,0,0,0,0
COc1ccc(CCNC(=O)c2coc(=O)c(Br)c2)cc1,-,-,-,0,0,-,-,-
CCCCN(CC)CCCNC(=O)c1cn(-c2ccc(OC)cc2)c(=O)c2ccccc12,0,0,0,0,0,0,-,-
SMILES,CAL PDZ FP-1,CAL PDZ FP-2,Keap1 Nrf2 FP,APOBEC3A inh,A3G deaminase,LANA DNA inh,A3A conf,UDG ctr A3A
COc1cc2c(cc1OC)CN(CC(=O)Nc1ccc(Cl)c(S(=O)(=O)N(C)C)c1)CC2,0,0,0,0,0,0,-,-
COc1cc(OC)c2ccc(=O)oc2c1C(CCN1CCCC1)c1ccc2c(c1)OCO2 (centres undefined),0,0,0,64,0,0,0,-
CCN(CC)CCCNC(=O)C1CCN(c2ncnc3c2sc2cccc(F)c23)CC1,0,0,0,48,0,0,0,0
CN(C(=O)c1ccc(OC2CCN(C(=O)c3cccnc3)CC2)cc1)C1CCCCC1,0,0,0,0,0,0,-,-
COC(=O)N/N=C(C)\C=C\c1ccco1,0,0,0,49,0,0,0,-
O=S(=O)(Nc1ccon1)c1ccc(Br)s1,0,0,0,76.0,0,0,0,0
CCSc1nc2ccc(N3C(=O)C4C5C=CC(C5)C4C3=O)cc2s1 (centres undefined),0,0,0,59.6,0,0,0,-
CCC(Sc1ccccc1C(=O)O)C(=O)O (centres undefined),0,0,0,0,0,0,-,-
COc1ccc(N(CC(=O)N2CCCCCC2)S(=O)(=O)c2ccccc2[N+](=O)[O-])c(OC)c1,0,0,0,50,0,0,62,0
CC1CC(C)CN(CCCNC(=O)C2CCN(c3ncnc4c3sc3cccc(F)c34)CC2)C1 (centres undefined),-,-,-,0,0,-,-,-
COc1ccc(NC(=O)CCCSc2ccccc2)cc1,0,0,0,42,0,0,0,-
CSc1cccc(N2CC(C(=O)Nc3cccc(S(=O)(=O)N4CCCC4)c3)CC2=O)c1 (centres undefined),0,0,0,56,0,0,0,-
Cc1nn(CC(=O)N2CCC(C(N)=O)CC2)c(=O)c2nn(-c3ccccc3)c(C)c12,0,-,0,0,0,0,-,-
Cc1ccc(C)c(N2CCN(C(=O)c3ccc(Cl)c(NC4=NC5CS(=O)(=O)CC5S4)c3)CC2)c1 (centres undefined),0,0,0,0,0,0,-,-
CCN1CCN(c2ccc(S(=O)(=O)N3CCCCC3)cc2NC(=O)COc2ccc(Cl)cc2)CC1,0,0,0,0,0,0,-,-
Cc1ccc(SCc2nc(N)nc(Nc3ccccc3C)n2)c(C)c1,0,0,0,0,0,0,-,-
COc1ccccc1-c1ccc(SCc2ccc(C)cc2)nn1,0,0,0,0,0,0,-,-
N=C1/C(=C\c2ccc(OC(=O)c3ccccc3Cl)cc2)C(=O)N=C2SC(N3CCOCC3)=NN12,0,0,0,0,0,0,-,-
CCOC(=O)N1CCC(=NNC(=O)c2ccccc2F)CC1,0,0,0,-,-,0,-,-
COc1ccc(NC(=O)CN(C)C(=O)c2cccc(S(=O)(=O)N3CCN(C)CC3)c2)cc1,0,0,0,55,0,0,0,-

# Screening results deposited in PubChem BioAssay by several laboratories.
